Published values gathered from unrelated publications.
Compare with care: the assays were run in different laboratories.
Target: Vascular endothelial growth factor receptor 2 (KDR, Homo sapiens, UniProt P35968)

SMILES	observed	mode	technique	concentration	endpoint	value
CC(=O)N1CCC(c2ccc(C(=O)NC3=NCCN3)cc2C(F)(F)F)CC1	cell-free assay	–	competition with immobilised ligand	1 µM	remaining binding	80%
CN(C)C1CCN(CC#Cc2nn(C3CCCC3)c3nc(NCc4ccccc4)ncc23)C1 (stereo not shown)	enzyme activity	inhibitor	FRET	1 µM	inhibition	14%
CCCS(=O)(=O)Nc1ccc(F)c(C(=O)c2c[nH]c3ncc(-c4ccc(Cl)cc4)cc23)c1F	enzyme activity	inhibitor	–	1 µM	inhibition	< 20%
O=C1Nc2ccc(Cl)cc2C1=Cc1cc(Cl)c(O)c(Cl)c1	cell-free assay	–	–	0.5 µM	remaining signal	86.1%
COc1ccc(C=NNC(=O)c2sc(Nc3ccccc3)c(C(=O)Nc3ccc(OC)cc3)c2NC(C)=O)cc1	enzyme activity	inhibitor	–	100 µM	remaining activity	35.1%
CNC(=O)c1c(C)oc2cc(Oc3ncnc4cc(OC)c(OC)cc34)ccc12	enzyme activity	inhibitor	–	0.1 µM	inhibition	89.9%
COc1ccc(NC(=O)c2c(Nc3ccccc3)sc(C#N)c2NC(=O)CNc2ccc(Cl)cc2)cc1	enzyme activity	inhibitor	–	0.1 µM	remaining activity	61.3%
CCS(=O)(=O)c1cc2cc(C[C@@](O)(CC(C)(C)c3ccc(F)cc3C(N)=O)C(F)(F)F)[nH]c2cn1	cell-free assay	–	competition with immobilised ligand	1 µM	remaining binding	92%
CNc1cccc2cc(C(=O)Nc3ccc(C(=O)O)cc3)c(=O)[nH]c12	enzyme activity	inhibitor	–	10 µM	inhibition	4.8%
CS(=O)(=O)NCC[C@H](NC(=O)c1cncc2c1cnn2-c1ccc(F)cc1)c1ccnc(S(C)(=O)=O)c1	cell-free assay	–	competition with immobilised ligand	1 µM	remaining binding	100%
COc1ccc(NC(=O)c2c(Nc3ccccc3)sc(C#N)c2NC(=O)CNc2ccc(Br)cc2)cc1	enzyme activity	inhibitor	–	10 µM	remaining activity	35.4%
Cc1ccc(NC(=O)c2ccc(C)c(C(F)(F)F)c2)cc1C#Cc1nn(C2CCC(O)CC2)c2ncnc(N)c12 (stereo not shown)	cell-free assay	–	–	10 µM	remaining signal	2%
N#CCCc1ccc2c(c1)-c1[nH]c3ccc([N+](=O)[O-])cc3c1CC(=O)N2	cell-free assay	–	–	0.5 µM	remaining signal	75.5%
Cc1ccc(C(=O)NCc2ccsc2)cc1C#Cc1cn(C(C)C)c2ncnc(N)c12	enzyme activity	inhibitor	–	1 µM	activity vs control	0%
Cc1sc(C(=O)NC2COC2)cc1-n1cc(NC(=O)Nc2c(F)cccc2Cl)cn1	enzyme activity	inhibitor	–	10 µM	remaining activity	88.2%
CN(C)c1ncnc(-c2ccc3nc(Nc4cc(CN5CCN(C(=O)CC(F)(F)F)CC5)ccn4)[nH]c3c2)c1Cl	cell-free assay	–	competition with immobilised ligand	1 µM	remaining binding	74%

SMILES	observed	mode	technique	concentration	endpoint	value
O=C(CSc1nc2nccnc2c(=O)n1CCc1ccccc1)Nc1nccs1	enzyme activity	inhibitor	–	10 µM	inhibition	10%
COc1cc2ncnc(Nc3ccc(Oc4ccccc4)c(C)c3C)c2cc1OC	enzyme activity	inhibitor	–	1 µM	inhibition	16%
COc1ccc(NC(=O)c2c(Nc3ccccc3)sc(C(=O)NN=Cc3ccc(Cl)cc3)c2NC(C)=O)cc1	enzyme activity	inhibitor	–	10 nM	remaining activity	96.1%
O=C1Nc2ccc(Br)cc2/C1=C/c1cc2c([nH]1)CCCC2	cell-free assay	–	–	0.5 µM	remaining signal	70.9%
Cc1c(NC(=O)c2cc(C(N)=O)nc3cc(F)ccc23)c(C(F)(F)F)nn1Cc1ccc(C(C)(C)C)cc1	cell-free assay	–	competition with immobilised ligand	1 µM	remaining binding	100%
COc1ccc(NC(=O)c2c(Nc3ccccc3)sc(C(=O)NN=Cc3cc(OC)c(OC)c(OC)c3)c2NC(C)=O)cc1	enzyme activity	inhibitor	–	1 µM	remaining activity	82.1%
C[S+]([O-])c1ccc(-c2nc(-c3ccncc3)c(-c3ccc(F)cc3)[nH]2)cc1 (stereo not shown)	cell-free assay	–	–	0.5 µM	remaining signal	99.2%
CNC(=O)c1cc2c(Oc3ccc(NC(=O)C4(C(=O)Nc5ccc(F)cc5)CC4)cc3)ccnc2cc1OC	enzyme activity	inhibitor	radiometric	1 µM	inhibition	82%
COc1ccc(-c2cnc3c(-c4ccsc4)cnn3c2)cc1	cell-free assay	–	–	0.5 µM	remaining signal	79.8%
COc1cc(-c2cn(C3CCc4ccccc4N(CC(F)(F)F)C3=O)nn2)ccc1-n1ccc(C)n1 (stereo not shown)	cell-free assay	–	competition with immobilised ligand	1 µM	remaining binding	79%
COc1cc2nccc(Oc3ccc(NC(=O)c4c5n(n(-c6ccc(F)cc6)c4=O)CCCC5)cc3)c2cc1OC	enzyme activity	inhibitor	–	0.1 µM	inhibition	22%
COc1ccc(NC(=O)c2c(Nc3ccccc3)sc(C(=O)NN=Cc3ccc(OC)c(O)c3)c2NC(C)=O)cc1	enzyme activity	inhibitor	–	10 µM	remaining activity	46.1%
COc1ccc2cc(OCC3(C(=O)O)CN(C(=O)c4ccc(F)cc4)C3)ccc2c1	cell-free assay	–	competition with immobilised ligand	1 µM	remaining binding	100%
COc1ccc(NC(=O)c2c(Nc3ccccc3)sc(C#N)c2NC(=O)CNc2ccc([N+](=O)[O-])cc2)cc1	enzyme activity	inhibitor	–	10 nM	remaining activity	98%
N#Cc1ccc(Nc2ccc3[nH]c(=O)[nH]c3c2)c(Cl)c1	cell-free assay	–	competition with immobilised ligand	1 µM	remaining binding	99%
